OX1R antag-1 = antagonists of human orexin 1 receptor (OX1R); O43613; OX1R-expressing cells, FRET antagonist read-out; inhibition, % at 6.6 µM; 330,000 tested, 1.8% active; AID 485270; in the data active means inhibition mostly above about 38%, no sharp cut-off; inactive means mostly below about 40%;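 further: 0% = agonist challenge alone and 100% = reference antagonist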
Target sequence (O43613 whole entry, looked up): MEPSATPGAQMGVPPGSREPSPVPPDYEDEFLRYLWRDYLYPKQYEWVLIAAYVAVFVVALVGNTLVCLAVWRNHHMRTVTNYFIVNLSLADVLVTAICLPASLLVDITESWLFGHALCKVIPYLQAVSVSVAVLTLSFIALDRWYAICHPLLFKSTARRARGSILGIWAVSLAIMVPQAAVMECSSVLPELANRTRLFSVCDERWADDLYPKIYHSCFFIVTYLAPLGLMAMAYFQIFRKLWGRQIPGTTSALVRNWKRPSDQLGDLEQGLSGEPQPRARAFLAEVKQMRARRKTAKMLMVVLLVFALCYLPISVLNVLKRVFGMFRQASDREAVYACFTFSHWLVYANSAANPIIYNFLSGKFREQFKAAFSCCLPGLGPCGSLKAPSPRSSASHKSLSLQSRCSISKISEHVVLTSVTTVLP
OX1R antag-2 = blocks the human orexin 1 receptor; O43613; CHO/OX1R cells, Fluo-8 calcium fluorescence, orexin A; inhibition, % at 5 µM; 330,000 tested, 0.43% active; AID 434989;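 active means inhibition above its plate's threshold, mean inhibition of all tested compounds on the plate plus 3 SD, cut at about 37% in these data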;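 further: 0% = orexin A challenge wells and 100% = SB-334867-A antagonist wells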
GPR7 antag = blocks human GPR7 receptor signaling; AID 1861; 290,000 tested, 1.1% active; GPR7-expressing cells, fluorescence antagonist assay; inhibition, % at 4.4 µM; in the data active means inhibition above about 16%, passing the limit was not always enough;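 further: cells stimulated with the agonist NPW; 0% = agonist with vehicle and 100% = vehicle without agonist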
TAAR1 agonist = human TAAR1 agonism; CHO RD-HGA16 TAAR1, Fluo-8 calcium fluorescence; vehicle wells 0%, saturating PEA agonist 100%; activation, % at 3 µM; 360,000 tested, 0.99% active; AID 624467;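 active means activation above the mean activation of all test compounds in the run plus 3 SD, cut at about 38% in these data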
Target sequence (Q96RJ0 whole entry, looked up): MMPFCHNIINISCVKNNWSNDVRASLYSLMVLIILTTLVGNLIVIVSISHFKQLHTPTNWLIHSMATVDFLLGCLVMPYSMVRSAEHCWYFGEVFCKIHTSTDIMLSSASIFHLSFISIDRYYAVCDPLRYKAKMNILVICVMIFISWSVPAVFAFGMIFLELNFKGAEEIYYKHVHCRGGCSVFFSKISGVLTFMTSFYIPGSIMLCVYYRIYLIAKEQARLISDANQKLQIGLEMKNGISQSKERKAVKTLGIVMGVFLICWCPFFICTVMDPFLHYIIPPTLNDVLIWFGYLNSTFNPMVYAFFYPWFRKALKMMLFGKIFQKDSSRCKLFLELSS
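Test system: RD-HGA16 (CHO) cells co-expressing Gα16 and hTAAR1 | Doses: Single dose, 3 µM | Schedule: 17-24 h seeding, 75 min 37 °C dye, 30 min RT | Evaluation: % activation from peak over basal fluorescence ratio, DMSO-to-PEA scaled | Technique: Kinetic Fluo-8 calcium fluorescence | Benchmarks: Low control DMSO, high control PEA (EC100)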
TAAR1 antag = antagonists of human TAAR1. Q96RJ0. CHO RD-HGA16 TAAR1, Fluo-8 calcium fluorescence, antagonist. inhibition, % at 3 µM. 360,000 tested, 1.5% active. AID 624466;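 active means inhibition above a per-plate cutoff, the mean inhibition of test compounds on that plate plus 3 SD, cut at about 49% in these data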;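 further: 0% = DMSO plus EC80 beta-PEA response and 100% = DMSO alone without agonist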
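Test system: CHO RD-HGA16 cells bearing hTAAR1 | Reagent: β-PEA, EC80 | Compound dosing: 3 µM, single point | Schedule: Dye loading 75 min at 37 °C, then 30 min room temperature | Signal: Calcium fluorescence with Fluo-8 | Evaluation: Percent inhibition of PEA-evoked calcium signal, max/basal emission ratio | Control set: DMSO-only wells and EC80 β-PEA-stimulated wells | Repeats: Singlicate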
CHO parental Ca = signal in parental CHO cells, OX1R antagonist counter-screen | parental CHO-K1, ATP-induced calcium, Fluo-8 fluorescence | inhibition, % at 5.6 µM | 330,000 tested, 0.63% active;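 active means inhibition above that plate's mean sample inhibition plus 3 SD, cut at about 26% in these data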;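 further: 0% = ATP-challenged DMSO wells and 100% = DMSO wells without ATP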
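Test system: untransfected parental CHO cell line. Compound: one dose, 5.6 µM nominal. Detection: intracellular calcium via Fluo-8 no-wash fluorescent dye. Measure: % inhibition. Benchmarks: ATP-challenged DMSO wells low, unchallenged DMSO wells high.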
nonsel antag count = nonselective antagonism, TAAR1 counter-screen; AID 651780; counterscreen cell line, calcium fluorescence, antagonist mode; inhibition, % at 3 µM; 2,400 tested, 77% active; shares compounds with TAAR1 antag; in the data active means inhibition above about 22%;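 further: CHO-Ga16 host cells stimulated with ATP at an EC80 level; 0% = agonist EC80 plus vehicle and 100% = vehicle without agonist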
TAAR1 ant conf = confirmation of human TAAR1 antagonists; inhibition, % at 3 µM; AID 651785; shares compounds with TAAR1 antag; TAAR1-expressing cells, fluorescence antagonist read-out; 2,400 tested, 40% active; in the data active means inhibition above about 49%;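 further: CHO-Ga16 host cells challenged with agonist PEA near its EC80; 0% = agonist at EC80 plus vehicle and 100% = vehicle with no agonist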
Ga16 ag counter = counter-screen for TAAR1 antagonists: nonselective Ga16 agonists; Ga16-expressing cells, calcium fluorescence, agonist counterscreen; shares compounds with TAAR1 antag; activation, % at 3 µM; 2,400 tested, 18% active; in the data active means activation above about 12%;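 further: 0% = vehicle wells and 100% = saturating stimulus response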
TAAR1 ag counter = counter-screen for human TAAR1 antagonists: TAAR1 agonists; shares compounds with TAAR1 antag; activation, % at 3 µM; 2,400 tested, 2% active; hTAAR1 cell line, fluorescence activation, agonist mode; in the data active means activation above about 37%;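 further: CHO cells stably expressing TAAR1 with calcium dye readout; 0% = DMSO vehicle and 100% = full agonist response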
* hit, by the source's call; / = no result shown. Compounds with a hit are over-represented: about 4.6% of the library has one in this group of screens.

SMILES | OX1R antag-1 | OX1R antag-2 | GPR7 antag | TAAR1 agonist | TAAR1 antag | CHO parental Ca | nonsel antag count | TAAR1 ant conf | Ga16 ag counter | TAAR1 ag counter
CCOc1ccc(CN(C)C(=O)[C@H](Cc2ccccc2)NC(=O)OCc2ccccc2)cc1OC | 19 | -15 | 2 | 12 | 62* | -16 | 30* | 55* | 9 | 8
COC(=O)[C@]12C[C@H](CC(=O)NCc3ccccc3)C(=O)N(Cc3ccccc3)C1=C[C@H](C(C)C)O[C@@H]2C1CC1 | / | / | / | -3 | -6 | / | / | / | / | /
COc1ccc(/C=N/NC(=O)c2cccnc2)cc1COc1ccc([N+](=O)[O-])c(C)c1 | 13 | -7 | 14 | 16 | 64* | -6 | 38* | 53* | 12* | 11
CC(C)NC(=O)c1ccc(COCC(F)(F)C(F)F)cc1 | 11 | -18 | 2 | 9 | 2 | -2 | / | / | / | /
C[C@@H]1C=CCCO[C@]12C(=O)N(Cc1ccc(F)cc1)c1cccc(Br)c12 | / | / | / | -2 | 34 | / | / | / | / | /
CCOC(=O)N1CCC(NC(=O)c2ccc3c(c2)sc2nc(-c4ccccc4)cn23)CC1 | 15 | -7 | 5 | 17 | 57* | -15 | 31* | 35 | 10 | 8
O=C(COc1ccc(Cl)cc1)Nc1cccc(-c2ccc(N3CCOCC3)nn2)c1 | 6 | -25 | / | 13 | 68* | -4 | 32* | 45 | 7 | 4
CC(=O)c1cccc(NC(=O)c2cccc(S(=O)(=O)N3CCOCC3)c2)c1 | 9 | -7 | -3 | 1 | -3 | -16 | / | / | / | /
CCc1ccc(NC(=O)C2=CC(c3ccc(OC)c(OC)c3)=NS(=O)(=O)N2C)cc1 | 16 | -1 | 8 | 6 | 68* | 4 | 33* | 37 | 7 | 7
CCOC(=O)c1sc(NC(=O)COC(=O)CNC(=O)C2CCCCC2)c(C(=O)OCC)c1C | 16 | -12 | -7 | 0 | -3 | -7 | / | / | / | /
CCOC(=O)C1=CCN(S(=O)(=O)c2ccc(Cl)cc2)C1c1ccc(Br)cc1 (configuration not stated) | / | / | / | 0 | 5 | / | / | / | / | /
CC(C)OC(=O)N(C)C[C@H]1OCc2cn(nn2)CCCC(=O)N([C@@H](C)CO)C[C@@H]1C | / | / | / | 6 | 6 | / | / | / | / | /
CC(C)(C)OC(=O)C[C@@H]1C/C=C\C[C@H](CC(=O)N[C@H](CO)Cc2ccccc2)C(=O)N[C@@H](Cc2ccccc2)COC1=O | 8 | -21 | / | 17 | 59* | -31 | 28* | 40 | 5 | 1
Nc1ccn(C2C=CC(CO)O2)c(=O)n1 (configuration not stated) | / | / | / | 1 | -16 | / | / | / | / | /
COc1ccc(S(=O)(=O)N(C)CC(=O)NCc2ccccc2)cc1OC | 2 | -18 | -10 | -4 | 92* | -16 | -1 | -4 | 0 | 0
COc1ccc(-c2oc3ncnc(NCCN4CCOCC4)c3c2-c2ccc(OC)cc2)cc1 | 17 | -34 | -13 | / | / | -27 | / | / | / | /
CC1(Cc2cc(Cl)ccc2C(F)(F)F)C(=O)Nc2ccc(S(=O)(=O)NC3CCCCC3)cc21 (configuration not stated) | / | / | / | 4 | 4 | / | / | / | / | /
O=C(NCc1ccc(F)cc1)c1ccc2c(c1)S(=O)(=O)c1ccccc1C2=O | 26 | -32 | / | 19 | 52* | -22 | 25* | 40 | 7 | 13
Cc1[nH]c2ccccc2c1C(=O)COC(=O)C1CC(=O)N(Cc2ccccc2)C1 (configuration not stated) | 32 | -12 | 13 | 26 | 70* | -14 | 31* | 53* | 13* | 13
N#Cc1ccc(-c2ccc(OCC(=O)NN=Cc3ccncc3)cc2)cc1 | 14 | -7 | / | 14 | 54* | -10 | 26* | 53* | 13* | 14
CCCCC[C@@H](C)N1C[C@@H](COCc2ccccc2)Oc2cc(N3CCC[C@H]3C(N)=O)ccc2S1(=O)=O | / | / | / | 3 | -38 | / | / | / | / | /
COc1ccc(-c2cn(Cc3ccc4ccccc4c3)nn2)cc1 | 16 | 0 | -1 | 30 | 106* | 20 | 46* | 81* | 10 | 14
Cc1cccc2c(Cl)cc(=O)[nH]c12 | / | / | -14 | 7 | -6 | / | / | / | / | /
C[C@H](NC(=O)c1nc[nH]c1C(=O)NCC(=O)OCc1ccccc1)C(=O)OCc1ccccc1 | 9 | -11 | -3 | 12 | 71* | -5 | 36* | 62* | 6 | 6
COC(=O)[C@]12C[C@H](CC(=O)N3CCC(c4ccccc4)CC3)C(=O)N(Cc3ccccc3)C1=C[C@H](C1CCCC1)O[C@@H]2C | / | / | / | -1 | -26 | / | / | / | / | /
SMILES | OX1R antag-1 | OX1R antag-2 | GPR7 antag | TAAR1 agonist | TAAR1 antag | CHO parental Ca | nonsel antag count | TAAR1 ant conf | Ga16 ag counter | TAAR1 ag counter
O=C(c1ccc2c(c1)C(=O)NC2=O)c1ccc2c(c1)C(=O)NC2=O | / | / | / | 5 | 5 | / | / | / | / | /
COc1ccc(CCC(=O)NCCS(=O)(=O)N2CCN(c3ccccc3OC)CC2)cc1 | 12 | -30 | -8 | 17 | 59* | -21 | 34* | 52* | 14* | 13
CCN1CCN(C(=O)c2cc(COc3ccc4ncccc4c3)on2)CC1 | 47 | 10 | -3 | 5 | 8 | 20 | / | / | / | /
C[C@H](NC(=O)c1nc[nH]c1C(=O)NCCCCCNC(=O)OC(C)(C)C)C(=O)OC(C)(C)C | 34 | -22 | -3 | 18 | 61* | -4 | 31* | 45 | 9 | 5
CCN(CC)S(=O)(=O)c1ccc(C(C)NCC(=O)Nc2ccccc2C(=O)NC2CC2)cc1 (configuration not stated) | / | / | / | 11 | 59* | / | 33* | 52* | 9 | 9
O=C(c1cc(-c2ccc(Cl)cc2)nc2ccccc12)N1CCC1 | 13 | -19 | / | 2 | 20 | -11 | / | / | / | /

Compound activity from PubChem.
